Assay results of several laboratories.
Compare with care: the assays were run in different laboratories.
Target: Myosin light chain kinase 2, skeletal/cardiac muscle (MYLK2, Homo sapiens, UniProt Q9H1R3)

| Compound | effect on | method | tested at | remaining binding [%] |
| --- | --- | --- | --- | --- |
| CN(c1nccc(-c2cnn3ncccc23)n1)C1CC1 | binding | – | 1 µM | 100 |
| COc1cnc(Nc2cccc(S(N)(=O)=O)c2)nc1N1CCN(c2ccccc2)CC1 | binding | competition with immobilised ligand | 1 µM | 100 |
| CCN1CCN(Cc2ccc(C(=O)Nc3ccc(C)c(Oc4ccc5c(c4)CC(=O)N5)c3)cc2C(F)(F)F)CC1 | binding | competition with immobilised ligand | 1 µM | 100 |
| O=C(c1ccc(Nc2ncc(Cl)c(-c3cc4ccccc4s3)n2)cc1)N1CCC(N2CCCC2)CC1 | binding | competition with immobilised ligand | 1 µM | 1.2 |
| COc1ncc2cc3ccccc3nc2c1C#N | binding | competition with immobilised ligand | 5 µM | 84 |
| CN(C)CC#Cc1ccc(OCCCc2sc(N3CCc4cccc(C(=O)Nc5nc6ccccc6s5)c4C3)nc2C(=O)O)c(F)c1 | cell-free assay | competition with immobilised ligand | 1 µM | 100 |
| O=C(Nc1c[nH]nc1C(=O)NC1CCNCC1)c1cc(F)cc(F)c1 | binding | competition with immobilised ligand | 1 µM | 88 |
| O=C(c1ccc(Nc2ncc(Cl)c(-c3ccc(Cl)s3)n2)cc1)N1CCC(N2CCCC2)CC1 | binding | competition with immobilised ligand | 1 µM | 2.4 |
| COc1cc(-c2cn(C3CCc4c(F)cccc4N(CC(F)(F)F)C3=O)nn2)ccc1-n1cnc(C)c1 (centres unmarked) | cell-free assay | competition with immobilised ligand | 1 µM | 100 |
| CC1CCCN1c1nccc(-c2cnn3ncccc23)n1 (centres unmarked) | binding | – | 1 µM | 100 |
| Cc1cc(NC(=O)c2cccc(S(F)(F)(F)(F)F)c2)cc(-n2ccn3nc(-c4cccnc4)cc23)c1 | cell-free assay | competition with immobilised ligand | 1 µM | 100 |
| C[C@H]1CCN(c2nccc(-c3cnn4ncccc34)n2)C1 | binding | – | 1 µM | 79 |
| CNCc1ccccc1-c1csc([C@H](C)Nc2nc(C)nc3cc(OC)c(OC)cc23)c1 | cell-free assay | competition with immobilised ligand | 1 µM | 100 |
| N[C@@H]1CCN(c2nccc(-c3cnn4ncccc34)n2)C1 | binding | – | 1 µM | 98 |
| Cc1cnc(Nc2ccc(C(=O)N3CCC(N4CCCC4)CC3)cc2)nc1-c1cc2ccccc2s1 | binding | competition with immobilised ligand | 1 µM | 1.8 |
| Nc1ncc2c(n1)-c1c([nH]c3ccc(C#CC4CC4)cc13)CCCC2 | binding | competition with immobilised ligand | 1 µM | 100 |
| O=C(N1CCS(=O)(=O)CC1)N1C[C@H](c2ccc(OC(F)(F)F)cc2)C[C@H](c2nc(C3CC3)no2)C1 | cell-free assay | competition with immobilised ligand | 1 µM | 100 |
| c1cnn2ncc(-c3ccnc(N4CCC45COC5)n3)c2c1 | binding | – | 1 µM | 77 |
| Cc1c(C(=O)O)cc(-c2ccc(C3CCNCC3)cc2)c2ccc(-c3ccc(C(F)(F)F)cc3)cc12 | binding | competition with immobilised ligand | 1 µM | 100 |
| CN(C)c1nccc(-c2cnn3ncccc23)n1 | binding | – | 1 µM | 100 |
